Results published in article PMC4819696 (Febs Letters, 2016).
“Also recorded” adds a separate entry of the source. *: point of attachment. Biotin = O=C1N[C@H]2[C@H](CS[C@H]2CCCCC(=O)*)N1

Legend:
full‐length syntenin = molecular target: T1, full‐length syntenin (Homo sapiens, UniProt O00560); experiment: Surface plasmon resonance; type: binding; settings: used as reference channel; 10 mM HEPES, 150 mM NaCl, 0.005% Tween20, pH 7.4
T1 sequence (O00560 1-298): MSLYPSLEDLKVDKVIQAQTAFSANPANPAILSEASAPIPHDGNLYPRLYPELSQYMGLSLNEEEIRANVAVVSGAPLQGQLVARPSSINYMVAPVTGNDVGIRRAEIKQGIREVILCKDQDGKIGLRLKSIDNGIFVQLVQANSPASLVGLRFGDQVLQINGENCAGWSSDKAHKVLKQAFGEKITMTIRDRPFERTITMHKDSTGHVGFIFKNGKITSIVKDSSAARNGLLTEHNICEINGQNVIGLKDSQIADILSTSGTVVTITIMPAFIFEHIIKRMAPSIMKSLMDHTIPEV

syntenin PDZ1‐2 = experiment: Clonal phage ELISA against PDZ1‐2; type: binding; settings: clonal ELISA against the baits PDZ1, PDZ2 or PDZ1‐2
Outline: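 Syntenin PDZ1‑2 (107–275), PDZ1 (107–199) and PDZ2 (198–275) were expressed in E. coli ER2566 and purified by nickel affinity. Clones came from five rounds of selection of M13 gene‑8 libraries (random C‑terminal heptamers or internal dodecamers) on immobilized PDZ1‑2, with PBS/0.05% Tween 20 washes. Clones binding PDZ1‑2 but not control GST were sequenced, then each was tested by phage ELISA against immobilized PDZ1‑2, PDZ1 and PDZ2.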

[1] = molecular target: T2, full-length syntenin (SPR analyte) (UniProt O00560 1-298); experiment: SPR
T2 sequence (looked up): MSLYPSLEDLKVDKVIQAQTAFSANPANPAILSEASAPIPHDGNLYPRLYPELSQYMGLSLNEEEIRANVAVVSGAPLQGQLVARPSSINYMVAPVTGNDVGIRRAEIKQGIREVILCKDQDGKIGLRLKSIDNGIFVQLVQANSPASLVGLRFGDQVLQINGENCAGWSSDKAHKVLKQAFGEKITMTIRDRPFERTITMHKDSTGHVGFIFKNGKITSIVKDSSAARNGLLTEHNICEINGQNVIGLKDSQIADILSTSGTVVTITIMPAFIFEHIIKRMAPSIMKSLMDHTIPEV

nectin‐1 = type: cell-based; settings: freshly plated MCF‐7 cells, fibronectin-coated coverslips, 5 h
C‐terminus of nectin‐1 = type: binding; settings: bait C‐terminus of nectin‐1
Outline: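 Bait was transformed into MaV203 yeast, followed by 100 μg human fetal brain cDNA library in pEXP‑AD502. About 5 × 10^5 transformants were plated on medium lacking Trp/Leu/His with 20 mM 3‑amino‑1,2,4‑triazole, 30 °C, 5 days. Positives were checked on uracil and β‑galactosidase reporters, PCR‑amplified and retested in fresh bait yeast. Multi‑product colonies were discarded. Inserts were sequenced and in‑frame GAL4AD clones kept.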

syntenin = experiment: Co-immunoprecipitation of endogenous nectin-1 and syntenin in MCF‐7 cells; type: cell-based; settings: IP with nectin‐1 specific antibody, immunoblot with anti‐syntenin antibody

Biot‐RMRKKDEGSYDLGERKPSSAAYQKAPTKEFpYA‐COOH
binding to syntenin by SPR (in words) (full‐length syntenin): nonbinding

SHWTIDI
binding in clonal phage ELISA (in words) (syntenin PDZ1‐2): both PDZ domains are necessary for binding to this peptide

YYWAATGENVYS
binding in clonal phage ELISA (in words) (syntenin PDZ1‐2): loss of binding in phage ELISAs

B1: N-terminal biotinylated nectin-1 C-terminal peptide (peptide)
peptide: Biotin-AENMVSQNDGSFISKKEWYV-OH
SMILES: CC[C@H](C)[C@H](NC(=O)[C@H](Cc1ccccc1)NC(=O)[C@H](CO)NC(=O)CNC(=O)[C@H](CC(=O)O)NC(=O)[C@H](CC(N)=O)NC(=O)[C@H](CCC(N)=O)NC(=O)[C@H](CO)NC(=O)[C@@H](NC(=O)[C@H](CCSC)NC(=O)[C@H](CC(N)=O)NC(=O)[C@H](CCC(=O)O)NC(=O)[C@H](C)NC(=O)CCCC[C@@H]1SC[C@@H]2NC(=O)N[C@@H]21)C(C)C)C(=O)N[C@@H](CO)C(=O)N[C@@H](CCCCN)C(=O)N[C@@H](CCCCN)C(=O)N[C@@H](CCC(=O)O)C(=O)N[C@@H](Cc1c[nH]c2ccccc12)C(=O)N[C@@H](Cc1ccc(O)cc1)C(=O)N[C@H](C(=O)O)C(C)C
Kd [1]: 14 µM

B2: syntenin: small adaptor protein with PDZ1-2 tandem (protein)
chain: MSLYPSLEDLKVDKVIQAQTAFSANPANPAILSEASAPIPHDGNLYPRLYPELSQYMGLSLNEEEIRANVAVVSGAPLQGQLVARPSSINYMVAPVTGNDVGIRRAEIKQGIREVILCKDQDGKIGLRLKSIDNGIFVQLVQANSPASLVGLRFGDQVLQINGENCAGWSSDKAHKVLKQAFGEKITMTIRDRPFERTITMHKDSTGHVGFIFKNGKITSIVKDSSAARNGLLTEHNICEINGQNVIGLKDSQIADILSTSGTVVTITIMPAFIFEHIIKRMAPSIMKSLMDHTIPEV
modifications: left off: GAL4AD, end not stated, kept
colocalization (in words) (nectin‐1): colocalizes with nectin‐1 at the sites of cell–cell contacts | Y2H preference (in words) (C‐terminus of nectin‐1): preferred nectin‐1 binder; also recorded: favored ligand of the C‐terminus of nectin‐1

B3: nectin‐1: cell adhesion protein PVRL1, also called nectin-1 (protein)
chain: QVVQVNDSMYGFIGTDVVLHCSFANPLPSVKITQVTWQKSTNGSKQNVAIYNPSMGVSVLAPYRERVEFLRPSFTDGTIRLSRLELEDEGVYICEFATFPTGNRESQLNLTVMAKPTNWIEGTQAVLRAKKGQDDKVLVATCTSANGKPPSVVSWETRLKGEAEYQEIRNPNGTVTVISRYRLVPSREAHQQSLACIVNYHMDRFKESLTLNVQYEPEVTIEGFDGNWYLQRMDVKLTCKADANPPATEYHWTTLNGSLPKGVEAQNRTLFFKGPINYSLAGTYICEATNPIGTRSGQVEVNITEFPYTPSPPEHGRRAGPVPTAIIGGVAGSILLVLIVVGGIVVALRRRRHTFKGDYSTKKHVYGNGYSKAGIPQHHPPMAQNLQYPDDSDDEKKAGPLGGSSYEEEEEEEEGGGGGERKVGGPHPKYDEDAKRPYFTVDEAEARQDGYGDRTLGYQYDPEQLDLAENMVSQNDGSFISKKEWYV
co-IP of endogenous proteins (in words) (syntenin): confirmed an interaction between the endogenous proteins
